Calls of active or inactive are those of the source.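 The calls were made as follows: active = inhibition of at least 50% against any of four protein arginine deiminase enzymes; inactive = the rest.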
Tests used:
Assay in all cases: PAD isozyme probe labeling blockade – biochemical, fluorescence, gel-based ABPP, HTS hits, orthogonal assay for PAD4 inhibitor project, late-stage follow-up (AID 588487)
[1] = target: Protein-arginine deiminase type-1 (Homo sapiens) (UniProt Q9ULC6); conditions: recombinant PAD1-4, gel-based ABPP, RFA probe fluorescence; PAD1; at 10 µM; stronger effect = higher value
In short: (§1)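 System: Recombinant PAD1, PAD2, PAD3 or PAD4 | Input: PAD enzyme 10 µM | Probe or stimulus: RFA fluorescent probe at 1 µM | Compound: One 10 µM dose per compound | Schedule: 15 min compound pre-incubation plus 30 min probe step, 37 °C | Detection: in-gel fluorescence scan of probe-labeled PAD band after SDS-PAGE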

[2] = target: Protein-arginine deiminase type-2 (Homo sapiens) (UniProt Q9Y2J8); conditions: recombinant PAD1-4, gel-based ABPP, RFA probe fluorescence; PAD2; at 10 µM; stronger effect = higher value
In short: as §1

[3] = target: Protein-arginine deiminase type-3 (Homo sapiens) (UniProt Q9ULW8); conditions: recombinant PAD1-4, gel-based ABPP, RFA probe fluorescence; PAD3; at 10 µM; stronger effect = higher value
In short: as §1

[4] = target: Protein-arginine deiminase type-4 (Homo sapiens) (UniProt Q9UM07); conditions: recombinant PAD1-4, gel-based ABPP, RFA probe fluorescence; PAD4; at 10 µM; stronger effect = higher value
In short: as §1

Sequence of Protein-arginine deiminase type-3 (Homo sapiens) (Q9ULW8 whole entry, looked up): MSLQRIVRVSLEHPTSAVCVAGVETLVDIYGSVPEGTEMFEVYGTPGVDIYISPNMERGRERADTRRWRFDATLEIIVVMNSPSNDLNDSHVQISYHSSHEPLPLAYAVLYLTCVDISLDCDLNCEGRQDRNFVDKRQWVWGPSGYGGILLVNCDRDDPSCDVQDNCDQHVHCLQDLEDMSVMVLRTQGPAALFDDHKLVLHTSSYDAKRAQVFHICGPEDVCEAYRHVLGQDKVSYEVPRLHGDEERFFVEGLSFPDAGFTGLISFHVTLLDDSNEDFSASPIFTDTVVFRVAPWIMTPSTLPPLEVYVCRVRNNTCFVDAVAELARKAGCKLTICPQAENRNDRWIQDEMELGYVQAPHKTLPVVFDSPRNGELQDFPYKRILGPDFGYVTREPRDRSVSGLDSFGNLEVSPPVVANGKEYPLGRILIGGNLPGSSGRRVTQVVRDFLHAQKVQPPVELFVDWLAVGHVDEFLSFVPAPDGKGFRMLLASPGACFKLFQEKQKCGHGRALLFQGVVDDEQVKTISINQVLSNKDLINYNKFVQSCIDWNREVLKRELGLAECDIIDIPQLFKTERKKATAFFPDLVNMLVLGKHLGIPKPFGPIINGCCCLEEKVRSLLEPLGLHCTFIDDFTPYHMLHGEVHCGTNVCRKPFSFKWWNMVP
Sequence of Protein-arginine deiminase type-4 (Homo sapiens) (Q9UM07 whole entry, looked up): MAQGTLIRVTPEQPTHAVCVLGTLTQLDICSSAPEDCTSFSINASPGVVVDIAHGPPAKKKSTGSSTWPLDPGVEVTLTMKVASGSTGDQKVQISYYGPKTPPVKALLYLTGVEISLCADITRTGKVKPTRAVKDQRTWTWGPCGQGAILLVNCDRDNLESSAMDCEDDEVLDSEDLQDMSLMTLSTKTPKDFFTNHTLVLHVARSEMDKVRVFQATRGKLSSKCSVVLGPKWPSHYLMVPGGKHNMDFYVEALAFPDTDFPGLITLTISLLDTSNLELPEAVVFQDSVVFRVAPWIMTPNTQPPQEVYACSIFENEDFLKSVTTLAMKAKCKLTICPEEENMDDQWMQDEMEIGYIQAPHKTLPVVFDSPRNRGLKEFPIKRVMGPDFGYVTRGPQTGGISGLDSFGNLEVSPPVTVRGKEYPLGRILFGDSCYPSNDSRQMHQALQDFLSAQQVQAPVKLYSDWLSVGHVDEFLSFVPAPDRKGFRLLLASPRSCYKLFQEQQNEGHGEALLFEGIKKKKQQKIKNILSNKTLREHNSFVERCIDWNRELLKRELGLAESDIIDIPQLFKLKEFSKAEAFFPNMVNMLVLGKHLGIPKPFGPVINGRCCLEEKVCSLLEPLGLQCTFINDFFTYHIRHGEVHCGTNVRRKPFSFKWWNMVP
Sequence of Protein-arginine deiminase type-1 (Homo sapiens) (Q9ULC6 whole entry, looked up): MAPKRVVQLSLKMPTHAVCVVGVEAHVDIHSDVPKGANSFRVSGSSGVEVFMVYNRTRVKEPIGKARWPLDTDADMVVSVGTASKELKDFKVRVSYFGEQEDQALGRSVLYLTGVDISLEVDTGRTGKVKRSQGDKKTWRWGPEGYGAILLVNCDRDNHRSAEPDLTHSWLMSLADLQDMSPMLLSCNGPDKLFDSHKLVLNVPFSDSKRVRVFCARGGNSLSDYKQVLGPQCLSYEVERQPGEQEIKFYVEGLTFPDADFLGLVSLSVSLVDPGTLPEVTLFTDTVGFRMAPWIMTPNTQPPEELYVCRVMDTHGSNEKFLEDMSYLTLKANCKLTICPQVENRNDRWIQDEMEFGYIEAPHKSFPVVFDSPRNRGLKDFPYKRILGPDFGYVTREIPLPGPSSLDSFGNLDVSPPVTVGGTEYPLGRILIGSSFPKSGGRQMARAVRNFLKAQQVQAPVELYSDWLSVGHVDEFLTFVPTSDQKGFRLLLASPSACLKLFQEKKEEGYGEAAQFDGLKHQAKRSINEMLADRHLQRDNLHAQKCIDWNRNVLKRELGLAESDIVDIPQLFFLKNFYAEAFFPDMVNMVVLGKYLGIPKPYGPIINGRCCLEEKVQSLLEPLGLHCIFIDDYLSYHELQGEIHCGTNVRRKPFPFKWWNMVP
Sequence of Protein-arginine deiminase type-2 (Homo sapiens) (Q9Y2J8 whole entry, looked up): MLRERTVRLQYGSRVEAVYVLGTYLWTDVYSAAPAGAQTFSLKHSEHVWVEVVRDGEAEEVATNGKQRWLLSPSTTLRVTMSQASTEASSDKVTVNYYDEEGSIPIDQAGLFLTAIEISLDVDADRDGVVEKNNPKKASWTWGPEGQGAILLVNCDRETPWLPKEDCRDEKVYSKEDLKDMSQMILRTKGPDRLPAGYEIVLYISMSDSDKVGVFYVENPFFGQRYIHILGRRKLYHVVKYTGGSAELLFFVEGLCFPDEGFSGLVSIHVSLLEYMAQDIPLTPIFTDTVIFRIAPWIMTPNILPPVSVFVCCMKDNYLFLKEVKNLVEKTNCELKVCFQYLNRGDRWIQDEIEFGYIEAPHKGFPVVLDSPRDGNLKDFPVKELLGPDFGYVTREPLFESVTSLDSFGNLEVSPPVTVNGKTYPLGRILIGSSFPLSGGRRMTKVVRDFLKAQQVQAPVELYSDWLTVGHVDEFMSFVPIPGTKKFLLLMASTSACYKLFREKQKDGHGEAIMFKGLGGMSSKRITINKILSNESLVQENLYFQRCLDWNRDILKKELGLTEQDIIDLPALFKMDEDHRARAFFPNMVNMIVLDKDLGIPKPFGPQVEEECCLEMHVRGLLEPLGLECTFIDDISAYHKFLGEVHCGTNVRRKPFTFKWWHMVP

`O=C(O)CCC(=O)c1ccc(-c2ccccc2)cc1` was tested, and the inhibition [1] was 16% (inactive), the inhibition [2] was -45% (inactive) and the inhibition [3] was 24% (inactive). For the same compound, the inhibition [4] was -51% (inactive).
With `CN(C)CCN(Cc1ccccc1)c1ccccn1` the inhibition [1] was 13% (inactive), the inhibition [2] was 46% (inactive) and the inhibition [3] was -7% (inactive). For the same compound, the inhibition [4] was 65%.
`Cc1ccc(C2=NN=C(NC(=O)CSc3nncn3C)SC2)cc1` was tested, and the inhibition [1] was 16% (inactive), the inhibition [2] was 1% (inactive) and the inhibition [3] was 32% (inactive). For the same compound, the inhibition [4] was 26% (inactive).
`O=c1cc(-c2ccc(Br)cc2)[nH][nH]1` was tested, and the inhibition [1] was 6% (inactive), the inhibition [2] was -6% (inactive) and the inhibition [3] was 20% (inactive). The inhibition [4] was 51%.
In the case of `CC(=O)N(Cc1cc(=O)[nH]c2ccccc12)c1cccc(C)c1`, the inhibition [1] is reported as 58%, the inhibition [2] is reported as 19% (inactive) and the inhibition [3] is reported as 39% (inactive). For the same compound, the inhibition [4] was -7% (inactive).
`O=C(NCC1CCCO1)c1cc2c([nH]c3ccccc32)c(-c2ccc(F)cc2)n1` (stereo unspecified) was tested, and the inhibition [1] was 36% (inactive), the inhibition [2] was 13% (inactive) and the inhibition [3] was -27% (inactive). For the same compound, the inhibition [4] was 78%.
With `CC(=O)C1=C(c2ccccc2)N(C(C)=O)n2c(C)nnc2S1` the inhibition [1] was 42% (inactive), the inhibition [2] was 25% (inactive) and the inhibition [3] was 32% (inactive). For the same compound, the inhibition [4] was 9% (inactive).
In the case of `O=c1cc(-c2ccc(F)cc2)[nH][nH]1`, the inhibition [1] is reported as 33% (inactive), the inhibition [2] is reported as 28% (inactive) and the inhibition [3] is reported as 1% (inactive). The inhibition [4] was 37% (inactive).
In the case of `CCN(CC)S(=O)(=O)c1ccc(N=NC2=C(O)CCCC2=O)cc1`, the inhibition [1] is reported as -20% (inactive), the inhibition [2] is reported as 63% and the inhibition [3] is reported as 6% (inactive). For the same compound, the inhibition [4] was 93%.
With `Cc1ccc(CNC(=O)c2ccc(C)c(S(=O)(=O)N3CCCCC3)c2)cc1` the inhibition [1] was 21% (inactive), the inhibition [2] was 67% and the inhibition [3] was 31% (inactive). The inhibition [4] was 19% (inactive).
With `Cn1c(SCC(=O)N/N=C/C=C/c2ccco2)nc2ccccc21` the inhibition [1] was 14% (inactive), the inhibition [2] was 41% (inactive) and the inhibition [3] was -13% (inactive). For the same compound, the inhibition [4] was 38% (inactive).
With `O=C(O)c1[nH]c2ccccc2c1-c1ccccc1` the inhibition [1] was 17% (inactive), the inhibition [2] was 14% (inactive) and the inhibition [3] was 10% (inactive). For the same compound, the inhibition [4] was 40% (inactive).
In the case of `COc1ccc(C2C(C#N)=C(N)N(N(C)C)C3=C2C(=O)CCC3)cc1` (stereo unspecified), the inhibition [1] is reported as 13% (inactive), the inhibition [2] is reported as 21% (inactive) and the inhibition [3] is reported as 49% (inactive). For the same compound, the inhibition [4] was 55%.
`COc1cccc2cc(C(=O)NC3CC(C)(C)NC(C)(C)C3)c(=O)oc12` was tested, and the inhibition [1] was 15% (inactive), the inhibition [2] was 7% (inactive) and the inhibition [3] was 66%. For the same compound, the inhibition [4] was 31% (inactive).
`O=c1cc(-c2ccc(Cl)c(Cl)c2)[nH][nH]1` was tested, and the inhibition [1] was 27% (inactive), the inhibition [2] was 51% and the inhibition [3] was 41% (inactive). For the same compound, the inhibition [4] was 42% (inactive).
In the case of `O=C(O)c1ccc(S(=O)(=O)c2ccc3c(c2)C(=O)N(c2ccc(O)cc2)C3=O)cc1`, the inhibition [1] is reported as 18% (inactive), the inhibition [2] is reported as 32% (inactive) and the inhibition [3] is reported as 34% (inactive). For the same compound, the inhibition [4] was -3% (inactive).
In the case of `Cc1c(C(=O)N2CCCCC2)c(S(=O)(=O)N2CCN(c3ccc(Cl)cc3)CC2)c(C)n1C`, the inhibition [1] is reported as -25% (inactive), the inhibition [2] is reported as 6% (inactive) and the inhibition [3] is reported as 26% (inactive). It also gave an inhibition [4] of 67%.
In the case of `c1ccc(CCn2c3ccccc3c3nnc(SCc4ccc5nonc5c4)nc32)cc1`, the inhibition [1] is reported as 18% (inactive), the inhibition [2] is reported as 14% (inactive) and the inhibition [3] is reported as 21% (inactive). For the same compound, the inhibition [4] was 31% (inactive).
For `N#CCCN(C(=O)Cn1nc(C(=O)O)c2ccccc2c1=O)c1ccccc1`, the inhibition [1] was 53%, the inhibition [2] was 21% (inactive) and the inhibition [3] was 29% (inactive). For the same compound, the inhibition [4] was -23% (inactive).
